Test [1] can be described thus: In vitro percent inhibition of […] murine endothelial cell proliferation garnered from C57BL/6 mice infected with ectotropic virus at 3 ug/mL. In kind it is functional. To be noted: Mus musculus. In outline:
(§1)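 SVR cells (C57BL/6 murine endothelial cells immortalized with SV40 large T and activated H-ras) plated at 10,000/well on gelatinized wells. Grown 24 h at 37 °C, 10% CO2, in 5% DMEM. Medium then replaced with fresh 5% DMEM containing 3 or 6 µg/mL compound (from 1 mg/mL DMSO stocks) for 72 h. Surviving trypsinized cells Coulter-counted; percent inhibition versus DMSO control.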

Test [2] is described as follows: In vitro percent inhibition of […] murine endothelial cell proliferation garnered from C57BL/6 mice infected with ectotropic virus at 6 ug/mL. It counts as functional. To be noted: Mus musculus. In outline: as §1

By inhibition is commonly meant how much of the control response was suppressed. As to `Cc1ccc(C(=O)/C=C/c2c(Cl)cccc2Cl)cc1`, in test [1], the inhibition at 3 µg/mL amounted to 98.2%. This compound also came in with an inhibition at 6 µg/mL in test [2] of 98.1%.
For `O=C(/C=C/c1c(Cl)cccc1Cl)c1ccccc1` the same measures were 92.9% and 97.5%.
For `O=C(/C=C/c1ccccc1)c1ccc2ccccc2c1` the same measures were 92.2% and 94.7%.
On the same counts, the results for `O=C(/C=C/c1ccccc1)/C=C/c1ccccc1` are 96.6% and 97.7%.
For `O=C1/C(=C/c2ccccn2)CCC/C1=C\c1ccccn1`, testing at 3 µg/mL in test [1] gave an inhibition of 92.9%. Moreover, 6 µg/mL produced 96.7% inhibition in test [2].
As to `O=C(/C=C/c1c(Cl)cccc1Cl)/C=C/c1c(Cl)cccc1Cl`, testing at 3 µg/mL in test [1] gave an inhibition of 87.1%. The same compound showed an inhibition at 6 µg/mL in test [2] of 90.4%.
With `O=C1/C(=C/c2ccccc2)CCC/C1=C\c1ccccc1` [2,6-DIBENZYLIDENECYCLOHEXANONE], 3 µg/mL produced 94.4% inhibition in test [1]. Moreover, at 6 µg/mL the inhibition in test [2] was 97.7%.
For `O=C(/C=C/c1ccccc1)c1ccccc1` [CHALCONE] the same measures were 92.8% and 94.4%.
On the same counts, the results for `COc1cc(/C=C2\CCC/C(=C\c3ccc(O)c(OC)c3)C2=O)ccc1O` [CYCLOVALONE] are 90.1% and 96%.
For the compound `O=C(/C=C/c1ccccn1)c1ccccc1` [WR-190433], the inhibition at 3 µg/mL in test [1] worked out at 89.1%. In test [2], the inhibition at 6 µg/mL is 96.9%.

The values are drawn from ChEMBL document CHEMBL1136410, “Design, synthesis, and biological evaluation of angiogenesis inhibitors: aromatic enone and dienone analogues of curcumin” (2003).
